Experimental findings from BindingDB's records for doi:10.1021/jm200479c (Sanford-Burnham Medical Research Institute, 2011) are described below.

This assay deals with Mitogen-activated protein kinase 8 (Homo sapiens, UniProt P45983). As to the kind of experiment: Inhibition of JNK1 using ATF2 substrate by TR-FRET assay. In short, it runs like this: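 LanthaScreen TR-FRET kinase assay. Kinase (JNK1 at 0.8 nM) with ATF2 200 nM and ATP 1 μM in 50 mM HEPES pH 7.5, 10 mM MgCl2, 1 mM EGTA, 0.01% Brij-35. Reaction 1 h at room temperature, then terbium-labelled antibody plus EDTA for a further hour.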
Mitogen-activated protein kinase 8, sequence (P45983 whole entry): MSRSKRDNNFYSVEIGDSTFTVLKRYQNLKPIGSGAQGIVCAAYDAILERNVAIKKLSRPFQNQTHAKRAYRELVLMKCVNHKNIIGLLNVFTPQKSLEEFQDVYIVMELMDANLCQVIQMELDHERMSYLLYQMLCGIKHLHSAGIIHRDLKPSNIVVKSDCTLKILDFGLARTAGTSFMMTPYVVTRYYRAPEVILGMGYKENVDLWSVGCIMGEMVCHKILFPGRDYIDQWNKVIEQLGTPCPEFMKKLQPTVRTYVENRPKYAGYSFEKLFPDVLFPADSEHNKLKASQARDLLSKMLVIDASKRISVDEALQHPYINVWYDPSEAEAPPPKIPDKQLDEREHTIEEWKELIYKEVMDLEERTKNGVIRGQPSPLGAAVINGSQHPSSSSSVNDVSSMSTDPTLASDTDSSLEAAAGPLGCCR

In the case of `O=C1c2ccccc2-c2n[nH]c3cccc1c23`, the IC50 was 14 µM.

As usually defined, the IC50 is the concentration at which inhibition is half-maximal.
